Assays:
Type in all cases: functional
Mus musculus [1] = assay: Antinociceptive activity of subcutaneously administered compound in phenyl-p-benzoquinone induced writhing mice
Method in brief: (§1)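 Groups of five to six female CD1 mice given drug subcutaneously (10 mL kg-1) 30 min before ip phenyl-p-benzoquinone 2.5 mg kg-1. Writhes (abdominal constrictions/hind-limb extensions) counted over 2.5 min from 10 min post-PBQ. ED50, the dose giving 50% fewer writhes than vehicle, from linear regression.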

Mus musculus [2] = assay: Antinociceptive activity of perorally administered compound (20 mg) in phenyl-p-benzoquinone induced writhing mice
Method in brief: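 Female CD1 mice (Charles River), groups of five to six, dosed orally by blunt intragastric needle (10 mL kg-1) 30 min before ip PBQ at 2.5 mg kg-1. Abdominal constrictions/hind-limb extensions were counted over 2.5 min starting 10 min after PBQ. ED50 is the dose halving writhes versus vehicle, estimated by linear regression.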

Rodentia sp. [3] = assay: Antinociceptive activity in the hot plate test (central activity) in rodents, when compound administered subcutaneously at 10 mg
Method in brief: (§2)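 Male CFLP mice, groups of five to six, placed on a copper surface held at 55 °C; latency to paw licking/shaking or jumping recorded, 30-s cut-off. Drug given subcutaneously at 10 mL kg-1. ED50 = dose doubling response latency versus vehicle, by parallel-line probit analysis.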

Mus musculus [4] = species: Mus musculus; assay: Dose ratio in the presence and absence of the peripheral opioid antagonist in N-methyl-nalorphine in AA writhing mice
Method in brief: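 Acetic acid (0.6%, ip) writhing in male TFW mice; N-methylnalorphine 11.5 mg kg-1 ip 20 min before subcutaneous agonist. Writhes counted 5 min from 15 min post-irritant. Dose ratio taken as the shift between parallel regression lines with and without antagonist.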

Mus musculus [5] = assay: Antinociceptive activity of subcutaneously administered compound in acetic acid (AA) induced writhing mice; settings: sc
Method in brief: (§3)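 Male TFW mice, groups of five to six, given drug subcutaneously (10 mL kg-1), then ip acetic acid 0.6% at 25 mL kg-1. Writhes counted for 5 min beginning 15 min after acetic acid. ED50 = dose reducing writhes 50% versus vehicle, by linear regression.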

Cavia porcellus [6] = species: Cavia porcellus; assay: Inhibition of electrically induced contractions on the guinea pig ileum; settings: read-out: ED50 (the source's name)
Method in brief: (§4)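 Guinea pig ileum contractions evoked by coaxial stimulation at 0.1 Hz, 0.5-ms pulses, supramaximal voltage, recorded isometrically; dose-response curves built with 15-min washout between doses.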

Mus musculus [7] = assay: Antinociceptive activity of perorally administered compound in phenyl-p-benzoquinone induced writhing mice; settings: po
Method in brief: (§5)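 Female CD1 mice, groups of five to six, dosed orally by blunt intragastric needle (10 mL kg-1) 30 min before ip phenyl-p-benzoquinone 2.5 mg kg-1. Abdominal constrictions/hind-limb extensions counted over 2.5 min starting 10 min after PBQ. ED50 = dose halving writhes versus vehicle, by linear regression.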

Rodentia sp. [8] = assay: Antinociceptive activity in the hot plate test (central activity) in rodents, when compound administered subcutaneously at; settings: sc
Method in brief: (§6)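 Male CFLP mice (Hacking and Churchill), groups of five to six, dosed sc at 10 mL kg-1 and placed on a copper surface held at 55 °C. Signs of discomfort (paw licking/shaking, jumping) were scored, with a 30-s cut-off. ED50 is the dose doubling response latency versus vehicle, estimated by parallel-line probit analysis.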

Mus musculus [9] = assay: (§7) Antinociceptive activity in the hot plate test (central activity) in rodents, when compound administered subcutaneously at 50 mg; method in brief: as §6
Mus musculus [10] = assay: Antinociceptive activity of subcutaneously administered compound (30 mg) in acetic acid (AA) induced writhing mice; method in brief: as §3
Mus musculus [11] = assay: (§8) Antinociceptive activity of subcutaneously administered compound (1 mg) in phenyl-p-benzoquinone induced writhing mice
Method in brief: (§9)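 Female CD1 mice (Charles River), groups of five to six, given vehicle or drug sc (10 mL kg-1) 30 min before ip phenyl-p-benzoquinone at 2.5 mg kg-1 (10 mL kg-1). Writhes were counted for 2.5 min from 10 min post-irritant. ED50, the dose giving a 50% reduction in writhes relative to vehicle, was obtained by linear regression.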

Mus musculus [12] = assay: (§10) Antinociceptive activity of subcutaneously administered compound (10 mg) in phenyl-p-benzoquinone induced writhing mice; method in brief: as §9
Mus musculus [13] = assay: Antinociceptive activity of subcutaneously administered compound (100 mg) in acetic acid (AA) induced writhing mice; method in brief: as §3
Mus musculus [14] = assay: as §8; method in brief: as §1; remark: listed apart in the source
Rodentia sp. [15] = assay: Antinociceptive activity in the hot plate test (central activity) in rodents, when compound administered subcutaneously at 100 mg; method in brief: as §2
Mus musculus [16] = assay: as §10; method in brief: as §1; remark: listed apart in the source
Mus musculus [17] = assay: Antinociceptive activity of perorally administered compound (50 mg) in phenyl-p-benzoquinone induced writhing mice; method in brief: as §5
Cavia porcellus [18] = assay: Inhibition of electrically induced contractions on the guinea pig ileum at […] after dosing.; method in brief: as §4
Rodentia sp. [19] = assay: as §7; method in brief: as §2
Rodentia sp. [20] = assay: Antinociceptive activity in the hot plate test (central activity) in rodents, when compound administered subcutaneously at 20 mg; method in brief: as §2
Mus musculus [21] = assay: Antinociceptive activity of subcutaneously administered compound (20 mg) in acetic acid (AA) induced writhing mice; method in brief: as §3
Mus musculus [22] = assay: Antinociceptive activity of subcutaneously administered compound (3 mg) in acetic acid (AA) induced writhing mice; method in brief: as §3
Mus musculus [23] = assay: Antinociceptive activity of subcutaneously administered compound (10) in phenyl-p-benzoquinone induced writhing mice; method in brief: as §1
[24] = Mus musculus, sc, read-out: ED50

SMILES	ED50 (Mus musculus [1]; [24])	Inhibition (Mus musculus [2])	Ratio (Mus musculus [4])	ED50 (Mus musculus [5])	EC50 (Cavia porcellus [6])	also measured
CC(=O)O.CCN(CCc1ccc(Br)cc1)C(=O)CNC(=O)[C@@H](CCCN=C(N)N)NC(=O)[C@H](Cc1ccc(O)cc1)N=C(N)N	3.4 mg/kg	15%	1.5	0.35 mg/kg	216 nM	Inhibition (Rodentia sp. [3]): 0%
CC(=O)O.CCN(CCc1ccccc1F)C(=O)CNC(=O)[C@@H](CCCN=C(N)N)NC(=O)[C@H](Cc1ccc(O)cc1)N=C(N)N	0.9 mg/kg	–	9.8	0.17 mg/kg	24.6 nM	ED50 (Mus musculus [7]): ~50 mg/kg; ED50 (Rodentia sp. [8]): 22.2 mg/kg
CC(=O)O.CCN(Cc1ccc(F)cc1)C(=O)CNC(=O)[C@@H](CCCN=C(N)N)NC(=O)[C@H](Cc1ccc(O)cc1)N=C(N)N	–	12%	6.4	0.32 mg/kg	46 nM	ED50 (Mus musculus [1]): 1.7 mg/kg; Inhibition (Mus musculus [9]): 0%
CC(=O)O.CCN(CCc1ccc(S(N)(=O)=O)cc1)C(=O)CNC(=O)[C@@H](CCCN=C(N)N)NC(=O)[C@H](Cc1ccc(O)cc1)N=C(N)N	–	–	–	–	4900 nM	Inhibition (Mus musculus [10]): 0%
CC(=O)O.CCN(CCc1ccc2ccccc2c1)C(=O)CNC(=O)[C@@H](CCCN=C(N)N)NC(=O)[C@H](Cc1ccc(O)cc1)N=C(N)N	–	0%	–	–	–	Inhibition (Mus musculus [11]): 11%
CC(=O)O.CCN(CCc1ccccc1C(F)(F)F)C(=O)CNC(=O)[C@@H](CCCN=C(N)N)NC(=O)[C@H](Cc1ccc(O)cc1)N=C(N)N	–	0%	–	–	28.4 nM	Inhibition (Mus musculus [12]): 40%
CC(=O)O.CCN(CCc1ccc(Br)cc1)C(=O)CNC(=O)[C@@H](CCCN=C(N)N)NC(=O)[C@@H](N)Cc1ccc(O)cc1	–	0%	–	–	< 100 nM	Inhibition (Mus musculus [13]): 0%; Inhibition (Mus musculus [14]): 10%; Inhibition (Rodentia sp. [15]): 0%
CC(=O)O.CCN(Cc1ccc([N+](=O)[O-])cc1)C(=O)CNC(=O)[C@@H](CCCN=C(N)N)NC(=O)[C@@H](N)Cc1ccc(O)cc1	–	–	2.8	0.02 mg/kg	9.7 nM	Inhibition (Mus musculus [16]): 0%; Inhibition (Mus musculus [17]): 0%; Inhibition (Mus musculus [9]): 0%
CC(=O)O.CCN(CCc1ccc(S(N)(=O)=O)cc1)C(=O)CNC(=O)[C@@H](CCCN=C(N)N)NC(=O)[C@@H](N)Cc1ccc(O)cc1	–	–	–	–	11000 nM	Inhibition (Mus musculus [13]): 0%
CC(=O)O.CCN(CCc1ccc([N+](=O)[O-])o1)C(=O)CNC(=O)[C@@H](CCCN=C(N)N)NC(=O)[C@@H](N)Cc1ccc(O)cc1	–	0%	–	–	–	Inhibition (Mus musculus [14]): 0%
CC(=O)O.CCN(CCNC(=O)[C@@H](CCCN=C(N)N)NC(=O)[C@@H](N)Cc1ccc(O)cc1)CCc1ccc([N+](=O)[O-])cc1	–	–	–	–	–	Inhibition (Cavia porcellus [18]): 25%
CC(=O)O.CCN(Cc1ccccc1[N+](=O)[O-])C(=O)CNC(=O)[C@@H](CCCN=C(N)N)NC(=O)[C@@H](N)Cc1ccc(O)cc1	60.3 mg/kg	–	2.8	6.1 mg/kg	522 nM	Inhibition (Rodentia sp. [19]): 0%
CC(=O)O.CCN(CCc1ccccc1F)C(=O)CNC(=O)[C@@H](CCCN=C(N)N)NC(=O)[C@@H](N)Cc1ccc(O)cc1	13.7 mg/kg	–	13.3	0.3 mg/kg	22 nM	Inhibition (Mus musculus [17]): 0%; Inhibition (Rodentia sp. [3]): 0%
CC(=O)O.CCN(Cc1ccc(F)cc1)C(=O)CNC(=O)[C@@H](CCCN=C(N)N)NC(=O)[C@@H](N)Cc1ccc(O)cc1	10.4 mg/kg	–	3.9	0.09 mg/kg	63.8 nM	Inhibition (Rodentia sp. [20]): 0%
CC(=O)O.CCN(CCc1cccs1)C(=O)CNC(=O)[C@@H](CCCN=C(N)N)NC(=O)[C@@H](N)Cc1ccc(O)cc1	–	21%	–	–	–	Inhibition (Mus musculus [14]): 0%
CC(=O)O.CCN(CCc1ccc([N+](=O)[O-])cc1)C(=O)CNC(=O)[C@@H](CCCN=C(N)N)NC(=O)[C@@H](N)Cc1ccc(O)cc1	17.5 mg/kg	–	4.5	3.1 mg/kg	48.6 nM	ED50 (Mus musculus [7]): 43.5 mg/kg; Inhibition (Rodentia sp. [15]): 0%
CC(=O)O.CCN(CCCc1ccc([N+](=O)[O-])cc1)C(=O)CNC(=O)[C@@H](CCCN=C(N)N)NC(=O)[C@@H](N)Cc1ccc(O)cc1	–	–	–	–	1800 nM	Inhibition (Mus musculus [10]): 0%
CC(=O)O.CCN(CCc1ccc(Cl)c(Cl)c1)C(=O)CNC(=O)[C@@H](CCCN=C(N)N)NC(=O)[C@@H](N)Cc1ccc(O)cc1	4.7 mg/kg	0%	0.5	–	12.5 nM	Inhibition (Rodentia sp. [15]): ~100%; Inhibition (Mus musculus [21]): 0%
CC(=O)O.CCN(CCc1ccccc1[N+](=O)[O-])C(=O)CNC(=O)[C@@H](CCCN=C(N)N)NC(=O)[C@@H](N)Cc1ccc(O)cc1	31 mg/kg	–	6.4	2.7 mg/kg	118 nM	Inhibition (Mus musculus [17]): 0%; Inhibition (Rodentia sp. [20]): 0%
CC(=O)O.CCN(CCc1ccncc1)C(=O)CNC(=O)[C@@H](CCCN=C(N)N)NC(=O)[C@@H](N)Cc1ccc(O)cc1	–	–	–	–	569 nM	Inhibition (Mus musculus [22]): 0%
CC(=O)O.CCN(CCc1ccc2ccccc2c1)C(=O)CNC(=O)[C@@H](CCCN=C(N)N)NC(=O)[C@@H](N)Cc1ccc(O)cc1	–	0%	–	–	–	Inhibition (Mus musculus [14]): 27%
CC(=O)O.CCN(Cc1ccc(-c2ccccc2)cc1)C(=O)CNC(=O)[C@@H](CCCN=C(N)N)NC(=O)[C@@H](N)Cc1ccc(O)cc1	–	0%	–	–	–	Inhibition (Mus musculus [14]): 13%
CC(=O)O.CCN(CCc1ccco1)C(=O)CNC(=O)[C@@H](CCCN=C(N)N)NC(=O)[C@@H](N)Cc1ccc(O)cc1	–	0%	–	–	–	Inhibition (Mus musculus [14]): 0%
CC(=O)O.CCN(CCc1ccccc1C(F)(F)F)C(=O)CNC(=O)[C@@H](CCCN=C(N)N)NC(=O)[C@@H](N)Cc1ccc(O)cc1	–	0%	–	–	72.1 nM	Inhibition (Mus musculus [23]): 33%
CC(=O)O.CCN(CCc1ccc([N+](=O)[O-])o1)C(=O)CNC(=O)[C@@H](CCCN=C(N)N)NC(=O)[C@H](Cc1ccc(O)cc1)N=C(N)N	–	15%	–	–	–	Inhibition (Mus musculus [14]): 17%
